Experimental data as given in paper PMC2858377 (Nature structural & molecular biology, 2009).
“Also recorded” adds a separate entry of the source.

Tests used:
[1] = tested on: nuclear/cytoplasmic distribution of KSRP in HIRc-B cells; assay: KSRP sub-cellular localization, HIRc-B cells; assay type: cell-based; details: insulin 10^−6 M, 1h; nuclear and cytoplasmic extracts
[2] = tested on: cellular distribution of AUF1 and hnRNPA1 in HIRc-B cells; assay: AUF1 and hnRNPA1 cellular distribution, HIRc-B cells; assay type: cell-based; details: insulin 10^−6 M, 1h
14-3-3ζ [3] = target: T1, 14-3-3ζ (Homo sapiens, UniProt P63104); assay: Isothermal titration calorimetry of KH1-derived peptides with 14-3-3ζ; assay type: binding; details: ITC, 200 μM 14-3-3ζ, 2 mM peptide, 30°C
T1 sequence (P63104 1-245): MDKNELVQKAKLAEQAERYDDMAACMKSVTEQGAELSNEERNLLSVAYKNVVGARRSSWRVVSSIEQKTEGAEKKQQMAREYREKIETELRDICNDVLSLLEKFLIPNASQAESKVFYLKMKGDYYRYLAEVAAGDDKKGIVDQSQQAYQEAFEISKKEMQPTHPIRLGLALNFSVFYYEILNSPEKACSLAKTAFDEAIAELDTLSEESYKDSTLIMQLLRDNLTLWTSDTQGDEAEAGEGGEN
In short: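 14-3-3ζ was dialysed into 10 mM Tris pH 7.4, 50 mM NaCl, 1 mM TCEP. It was titrated with phosphorylated or unphosphorylated KH1-derived peptide dissolved in the dialysis buffer, in a VP-ITC microcalorimeter. Concentrations given are 200 μM protein and 2 mM peptide; all runs were at 30 °C.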

14-3-3ζ [4] = target: T1, 14-3-3ζ; assay: SOFAST 15N-1H HMQC NMR titration of 14-3-3 into 15N-labelled KH1 / phospho-KH1; assay type: binding; details: 15 μM KH1 or phospho-KH1, KH:14-3-3 1:2 ratio
In short: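 15N-labelled KH1 or AKT1-phosphorylated KH1 in 10 mM Tris-HCl pH 7.4, 50 mM NaCl, 1 mM TCEP was mixed with 14-3-3ζ at a 1:2 ratio. SOFAST 15N-HMQC spectra were superimposed on free-domain spectra to track resonance broadening. For competition, the phosphorylated KH1 peptide was added to the phospho-KH1–14-3-3 complex at a 1:2:10 ratio.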

AU-rich RNA targets = assay: KH domain–RNA binding by 15N-HSQC NMR titration
In short: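 Chemically synthesised RNA hexamers, used without further purification, were titrated into the 15N-labelled KH domain sample. 15N-HSQC spectra were acquired across the titration, with the protein in Tris-HCl pH 7.4/NaCl/TCEP buffer at 27°C.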

AKT1 = assay: In vitro phosphorylation by AKT kinase; assay type: biochemical; details: 100 μM KH1, 1 μg recombinant active AKT1, 37°C, 48 hours
Folding state by NMR = assay type: physicochemical; details: for folding state (in words): SOFAST 15N-1H HMQC, 10 mM Tris-HCl pH 7.4, 50 mM NaCl, 1 mM TCEP
In short: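 KH1 (residues 130–218) was phosphorylated with active AKT1 and separated from unphosphorylated protein by gel filtration, with identity confirmed by mass spectrometry. Samples were exchanged into 10 mM Tris-HCl pH 7.4, 50 mM NaCl, 1 mM TCEP and examined by 15N-HSQC / SOFAST HMQC. Phospho-KH1 was then dephosphorylated with 100 U λ phosphatase (60 min, 37 °C), re-purified and re-examined. Heat-inactivated AKT1 and S193A mutant served as controls.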

[5] = CD spectroscopy / thermal unfolding; assay type: physicochemical
KSRP KH2 = assay: KH1–KH2 inter-domain interaction by 15N-HSQC NMR; assay type: binding, human; details: 15N-HSQC of KH1_143–218, KH2_233-305 and KH12_143–305

## insulin: insulin treatment induces AKT activation in HIRc-B cells
[1]
  KSRP localization: AKT activation promotes nuclear localization of KSRP
[2]
  effect on AUF1 and hnRNPA1 distribution: did not affect the cellular distribution of the ribo-nucleoproteins AUF1 and hnRNPA1

## non phosphorylated peptide: KH1-derived non-phosphorylated peptide used in ITC (YGLPERSVSLTGAPES)
14-3-3ζ [3]
  binding to 14-3-3ζ (in words): no binding is observed

B1: KH1: first KH domain of human KSRP (Ile130–Gly218) (protein)
chain: ISSQLGPIHPPPRTSMTEEYRVPDGMVGLIIGRGGEQINKIQQDSGCKVQISPDSGGLPERSVSLTGAPESVQKAKMMLDDIVSRGRGG
modifications: 15N-labelled
14-3-3ζ [4]
  interaction with 14-3-3 (change in spectrum): the two proteins are not interacting; also recorded: No appreciable change is observed in the spectrum of the domain
14-3-3ζ [4]; listed as Non-phosphorylated KH1
  interaction with 14-3-3 (change in spectrum): not recognized by 14-3-3
AU-rich RNA targets; compared with the other KH domains
  affinity for AU-rich sequences (in words): affinity substantially lower than that of the other KH domains
AU-rich RNA targets; read-out: Kd for AU-rich RNA, 5′-UAUUUA-3′ and 5′-UAUUAU-3′ RNAs, 25 μM 15N-labeled KH domain, 10 mM Tris-HCl pH 7.4, 100 mM NaCl, 1 mM TCEP, 27°C, too low to be accurately measured
  Kd: > 1000 µM
AKT1
  phosphorylation efficiency: ~ 90%
Folding state by NMR
  folding state (in words): folded
[5]; 37°C
  fraction of unfolded protein: ~ 16%
KSRP KH2
  interaction of KH1 with KH2 (in words): KH1 and KH2 do not interact in a stable and specific way

B2: phospho-KH1: KSRP KH1 phosphorylated by AKT kinase at Ser193 (protein)
chain: ISSQLGPIHPPPRTSMTEEYRVPDGMVGLIIGRGGEQINKIQQDSGCKVQISPDSGGLPERSVSLTGAPESVQKAKMMLDDIVSRGRGG
modifications: phosphoserine at 193; 15N-labelled
14-3-3ζ [4]
  interaction with 14-3-3 (change in spectrum): Selected resonances broaden substantially; also recorded: interacts with the protein
14-3-3ζ [4]; listed as phosphorylated KH1
  interaction with 14-3-3 (change in spectrum): strong selective decrease in the intensity of the NMR signal of a small number of resonances
Folding state by NMR
  folding state (in words): unfolded
Folding state by NMR; listed as phosphorylated protein
  folding state (in words): essentially unfolded
Folding state by NMR; SOFAST HMQC after λ protein phosphatase, 100 Units, 60 minutes, 37 °C
  folding after de-phosphorylation (in words): removal of the phosphate group leads to complete refolding of the protein
[5]; CD at 20, 40, 60, 80 and 95 °C
  effect of temperature on CD spectrum: The spectrum of the protein does not change with temperature; also recorded: The spectra do not change substantially at increasing temperatures
[5]; CD, 20 °C, range expected for fully unfolded proteins 69.8-89.9 %
  apparent percentage of unfolded peptidic chain: 79.9%
